From PubChem BioAssay
CHOP inh = inhibitors of CHOP promoter induction, primary screen, cell-based, unfolded protein response, luciferase reporter; 220,000 compounds, 3.8% hits; CHO-K1 CHOP-promoter luciferase, tunicamycin-induced, 15-18 h; inhibition, % at 10 µM; AID 2732, 2010;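 active = compounds that reduced the stress-induced luciferase reporter signal by more than about 70% of percent inhibition, limit read from the data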;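 note: 0% = tunicamycin plus vehicle and 100% = wells without tunicamycin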
XBP1 UPR activ = activators of adaptive XBP1 UPR arm, primary screen, cell-based, CHO-XBP1 luciferase reporter, luminescence, uHTS; IRE1-XBP1 UPR activation; percent of tunicamycin response, DMSO as zero; activation, % at 20 µM; 330,000 compounds, 0.33% hits; AID 463104, 2010;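 active = versus positive control, 20 µM dose yields 30% or more activation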;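 note: 100% = tunicamycin at 10 µg/mL and 0% = DMSO only wells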
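Material: CHO-XBP1 cells stably carrying IRE1-XBP1-driven luciferase reporter | Medium: F12 with 10% serum | Compound dosing: 20 µM single concentration, DMSO 1% | Incubation: Overnight seeding at 37 °C, 6 h compound treatment at 37 °C | Detection: Steady-Glo luminescence read | Read-out basis: % activation of reporter signal versus tunicamycin and DMSO controls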
V-ATPase pHluor = regulators of yeast V-ATPase proton pumping, primary screen, pHLuorin cytosolic pH fluorescence; 350,000 compounds, 0.37% hits; AID 504577, 2011; response, % at 10 µM; S. cerevisiae; in the data active = response mostly above about 7.3%, no sharp cut-off; inactive = mostly below about 5.4%; note: actives read high
CHOP UPR activ = activators of apoptotic CHOP UPR arm, primary screen, cell-based, CHO-CHOP luciferase reporter, luminescence, uHTS. activation, % at 10 µM. UPR activation; percent of tunicamycin response over DMSO baseline. AID 449763, 2010. 330,000 compounds, 0.34% hits;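 active = at 10 µM dose, activation of 40% or more, normalized to positive control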;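 note: 100% = tunicamycin at 10 µg/mL and 0% = DMSO alone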
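System: CHO-CHOP luciferase reporter cell line | Buffer or medium: F12 medium containing 10% fetal bovine serum | Doses: One dose, 10 µM in 0.5% DMSO | Times: 6 h compound exposure at 37 °C after overnight seeding | Signal: Luciferase luminescence | Read-out: % activation vs tunicamycin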
TbMetRS inhib = T. brucei MetRS inhibitors, primary screen, biochemical, luminescence. methionyl-tRNA synthetase (Trypanosoma brucei brucei). purified T. brucei MetRS, ATP depletion, Kinase-Glo luminescence. inhibition, % at 11.9 µM. 360,000 compounds, 0.4% hits. AID 624268, 2012;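 active = inhibition above a per-plate cutoff of the control wells' mean inhibition plus 3 SD, cut at about 5.5% in these data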;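 note: 0% = DMSO wells median and 100% = median of wells with control inhibitor compound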
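Material: T. brucei methionyl-tRNA synthetase, purified; reagent: substrates ATP, L-methionine and bulk Escherichia coli tRNA; dosing: 11.9 µM single point; timing: 15 min plus 2 h at 25 °C; detection: luminescence of leftover ATP; evaluation: % inhibition; control set: DMSO-only wells as low control; replicates: singlicate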
Numbers without * were called inactive; nt = no result shown. This is one part of a sample in which hits are shown more often than they occur.

SMILES	CHOP inh	XBP1 UPR activ	V-ATPase pHluor	CHOP UPR activ	TbMetRS inhib
CN1CCN(c2ncnc3c2ncn3[C@H]2CN(Cc3ccco3)C[C@@H](CO)O2)CC1	nt	nt	nt	nt	0
O=C(Nc1ccc(-c2csc(Nc3ccccc3)n2)cc1)c1cccc(C(F)(F)F)c1	91*	14	9	10	0
Cc1cc(C(=O)Nn2c(-c3ccc(Br)cc3)nc3ccccc3c2=O)ccc1[N+](=O)[O-]	91*	0	1	-1	6
CCOC(=O)c1c(N)sc2c(OCC)c(Br)ccc12	85*	2	2	2	0
CCOC(=O)C1=C(C)OC(N)=C(C#N)C1c1ccccc1 (stereo not drawn)	-3	-4	4	0	0
O=C(c1[nH]c(C(F)(F)F)nc1-c1ccccc1)N1CCN(c2cccc(C(F)(F)F)n2)CC1	nt	nt	nt	nt	0
CC1(C(=O)NS(=O)(=O)c2cccc(F)c2)CCN1C(=O)CCc1ccccc1 (stereo not drawn)	nt	nt	nt	nt	0
COc1ccc(Cn2c(-c3ccco3)nc3oc4cc(OC)ccc4c(=O)c3c2=O)cc1	92*	8	2	7	0
COCCN(CCOC)c1nc(-c2ccc(C)cc2)nc2ccccc12	nt	-1	-1	3	-1
CC(=O)OC1CCC2C3CCc4cc(O)ccc4C3CCC12C (stereo not drawn)	nt	nt	2	nt	-1
CCCCN(CCCC)S(=O)(=O)c1ccc(NS(=O)(=O)c2ccc(NC(C)=O)cc2)cc1	93*	-1	-1	1	0
C/C(=N\NC(=O)CNc1cccc(C(F)(F)F)c1)c1ccc(Br)cc1	94*	2	1	2	3
O=C1C2C3C=CC(C3)C2C(=O)N1/N=C/c1cn(Cc2ccccc2)c2ccccc12 (stereo not drawn)	69	-5	13*	0	-1
CC(CN1CCN(C)CC1)OC(=O)c1ccc(Cl)cc1 (stereo not drawn)	26	3	-1	2	-1
CN(Cc1ccccc1F)c1cc2c(c3c1ccn3C)C1CCC2C1 (stereo not drawn)	nt	nt	nt	nt	-1
Oc1ccc(-c2csc(-c3cccnc3)n2)c(O)c1	53	1	1	4	0
CC(OC(=O)C1CCCCC1)C(=O)Nc1cccc(Cl)c1 (stereo not drawn)	2	-3	-2	-2	0
CC1=CCP(=O)(c2ccccc2)C1 (stereo not drawn)	72*	4	-5	-4	0
CC1(C(=O)NS(=O)(=O)c2ccccc2Cl)CCN1C(=O)c1ccccc1CCc1ccccc1 (stereo not drawn)	nt	nt	nt	nt	0
CCOc1ccc(NC(=O)c2ccco2)cc1	23	-2	2	-1	0
Cc1cccc(NC(=S)N2CCOCC2)c1C	2	-3	-3	-2	-1
O=C(Nc1ccc(N2CCN(Cc3ccccc3F)CC2)cc1)c1ccc([N+](=O)[O-])o1	nt	2	1	90*	0
COc1cccc(NC(=O)C2CCC(CNS(=O)(=O)c3cccc4cccnc34)CC2)c1 (stereo not drawn)	nt	0	0	0	-1
CCCN=C(C)c1c(-c2ccccc2)[nH]n(-c2nc3ccccc3s2)c1=O	72*	6	2	2	0
Nc1nc(-c2ccccn2)nc(N)c1Cc1c(F)cccc1Cl	71*	8	2	17	0
SMILES	CHOP inh	XBP1 UPR activ	V-ATPase pHluor	CHOP UPR activ	TbMetRS inhib
CCOC(=O)c1c(NC(=O)C2c3ccccc3Oc3ccccc32)sc(C(C)=O)c1C	71*	-3	-2	10	0
CC(C)(C)OC(=O)N[C@@H](Cc1ccccc1)c1nnc(SCC(N)=O)o1	9	1	1	0	0
COC1OC(c2ccccc2)=C(c2ccc(C(N)=O)cc2)c2ccc(F)cc21 (stereo not drawn)	nt	nt	nt	nt	-1
NC(=O)NC(CC(=O)OCC(=O)Nc1nnc(-c2ccccc2)o1)c1ccc(Cl)cc1 (stereo not drawn)	nt	nt	-1	nt	0
COc1ccccc1OC(C)C(=O)Nc1nc(-c2ccc(S(=O)(=O)N3CCOCC3)cc2)cs1 (stereo not drawn)	18	-1	-2	-2	0
COc1ccccc1/C=C1\CCCC2=C1Nc1nnnn1C2c1ccccc1OC (stereo not drawn)	84*	nt	1	nt	0
Cc1ccc(CCNC(=O)C2CC(c3cc(C(F)(F)F)cc(C(F)(F)F)c3)=NO2)cc1 (stereo not drawn)	76*	3	-1	-2	0
C=CCOC(=O)C1=C(C)NC(SC)=C(C#N)C1c1ccc(OCC)cc1 (stereo not drawn)	95*	-1	2	-3	0
N#Cc1c(C(F)(F)F)cc(-c2ccccc2)nc1SCC(=O)Nc1sc2c(c1C#N)CCC2	74*	2	-3	7	-2
O=C1c2ccccc2C(c2nnnn2-c2ccc3c(c2)OCCO3)N1C1CC1 (stereo not drawn)	nt	nt	nt	nt	-2
COc1ccccc1NC(=O)CN1CCN(CC(=O)Nc2ccccc2F)CC1	nt	nt	0	nt	0
COC(=O)CNC(=O)c1cc(-c2ccncc2)nc2c(C)c(Cl)ccc12	13	-2	12	0	0
Cc1ccc(CNc2nc(Cl)c(C#N)s2)cc1	18	1	15*	6	0
CC(C)c1ccccc1NC(=O)COC(=O)CCN1C(=O)/C(=C\C=C\c2ccccc2)SC1=S	75*	-5	2	-6	0
Cc1c(C(=O)N/N=C/c2ccncc2)nnn1-c1nonc1N	nt	0	6	0	0
O=C(COC(=O)CCN1C(=O)/C(=C\C=C\c2ccccc2)SC1=S)Nc1ccc(Br)cc1	72*	-6	-1	-2	0
COc1ccc(-c2nsc3c(N4CCCCC4C)ncnc23)cc1 (stereo not drawn)	93*	-11	2	-9	0
CC(C(=O)Nc1cccc(C#N)c1)N(C)CCOc1ccccc1 (stereo not drawn)	nt	1	-1	2	0
Fc1ccc(CNC(=S)Nc2cccc(C(F)(F)F)c2)cc1	24	-4	-1	-1	-1
CCOC(=O)C1CCCN(C(=O)COc2ccc(S(=O)(=O)N(CC)c3ccccc3)cc2)C1 (stereo not drawn)	30	-2	-1	-1	-1
CN(CC(=O)Nc1cc(Cl)ccc1-n1cncn1)Cc1ccccc1N1CCOCC1	nt	nt	-3	nt	0
O=C(COC(=O)Cc1ccsc1)Nc1ccc(Cl)cc1F	nt	2	5	-1	0
CSc1nc2c(c(=O)[nH]c(=O)n2C)n1CCCc1ccccc1	nt	2	-3	-2	0
COc1cc(NC(=O)Nc2ccccc2)c(OC)cc1NC(=O)CN1CCCCC1	90*	-2	1	2	-1
Cc1ccccc1Oc1cc(NC(=O)CCCn2nc(C)c([N+](=O)[O-])c2C)cc([N+](=O)[O-])c1	91*	5	-3	2	-1
O=C(CCl)NC(=O)NC12CC3CC(CC(C3)C1)C2	103*	nt	3	nt	0
c1ccc(COc2cccc(-c3cc4nc(NCCCn5ccnc5)ccn4n3)c2)cc1	nt	nt	nt	nt	0
O=C(NC(NC(=S)Nc1ccccc1)C(Cl)(Cl)Cl)c1cccc(Cl)c1 (stereo not drawn)	86*	0	nt	14	-1
